Compound activity from PubChem.
Ecoli WT expand = blocks growth of wild type E. coli BW25113; OD600 absorbance; growth inhibition, % at 100 µM; 98,000 tested, 0.15% active;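 active = growth inhibition above about 50% at one test dose, limit read from the data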;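 also: growth measured after 20 h incubation at 37 °C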
PostGolgi yeast = growth inhibition of a yeast mutant, post-Golgi transport screen | inhibition, % at 10 µM | 98,000 tested, 0.9% active | post-Golgi transport phenotypic cell assay;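 also: yeast cells grown in 1536-well plates; yeast grown about 18 h at 30C before absorbance read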
PostGolgi ctrl = yeast control strain growth, post-Golgi counter-screen | efflux-deficient yeast background strain, growth absorbance A615, 16 h | inhibition, % at 10 µM | 98,000 tested, 5% active
HePTP inhibitor = inhibitors of human HePTP phosphatase; 110,000 tested, 0.64% active; P35236; inhibition, % at 20 µM; recombinant HePTP phosphatase activity, OD absorbance; in the data active = inhibition above about 50%;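 also: plate controls were vehicle for no effect and reference inhibitor for full effect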
PLAP activator = activates human placental alkaline phosphatase. AID 696. 96,000 tested, 1.2% active. purified PLAP enzyme, luminescent substrate read-out; active compounds read high. activation fold at 20 µM. P05187; in the data active = activation fold above about 2
Target sequence (P05187 whole entry, looked up): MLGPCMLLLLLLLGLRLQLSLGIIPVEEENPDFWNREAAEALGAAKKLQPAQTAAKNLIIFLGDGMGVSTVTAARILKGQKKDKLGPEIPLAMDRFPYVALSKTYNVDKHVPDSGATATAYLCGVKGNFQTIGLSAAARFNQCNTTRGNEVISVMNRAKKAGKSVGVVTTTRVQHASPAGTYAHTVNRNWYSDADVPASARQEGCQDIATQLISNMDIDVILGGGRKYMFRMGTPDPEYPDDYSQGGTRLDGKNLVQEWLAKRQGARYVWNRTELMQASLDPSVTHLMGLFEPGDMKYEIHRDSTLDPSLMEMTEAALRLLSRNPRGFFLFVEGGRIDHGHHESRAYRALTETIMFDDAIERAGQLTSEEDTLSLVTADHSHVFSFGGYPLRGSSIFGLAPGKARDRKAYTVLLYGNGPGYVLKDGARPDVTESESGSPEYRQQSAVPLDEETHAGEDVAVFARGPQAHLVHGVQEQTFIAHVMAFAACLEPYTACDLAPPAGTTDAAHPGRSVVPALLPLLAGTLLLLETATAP
tolC growth inh = blocks growth of E. coli BW25113 tolC mutant | 65,000 tested, 2.2% active | growth inhibition, % at 10 µM (by protocol) | AID 573 | OD615;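 active = growth inhibition at or above a cutoff equal to the mean over every tested compound plus 3 SD, cut at about 60% in these data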;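 also: growth measured after 20 h incubation at 37 °C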
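Test system: E. coli BW25113 ΔtolC::kan bacteria; incubation: 37 °C, 20 h exposure; medium: LB broth supplemented with 50 µg/mL kanamycin; read-out basis: percent growth inhibition; signal: A615 absorbance measurement; compound: 10 µM final, single dose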
The depositor's hits bear a star; x = no result given. The list is not random: actives were taken first. Their share in the collection is about 5.5%. Rule as the data show it, unless noted: active = inhibition above about 30%; inactive = the rest.

SMILES	Ecoli WT expand	PostGolgi yeast	PostGolgi ctrl	HePTP inhibitor	PLAP activator	tolC growth inh
CCn1cc(S(=O)(=O)CC(=O)NC2CCCCC2)c2ccccc21	-3	9	42*	9	1	-1
CC(C)Sc1nc2c(c(=O)[nH]c(=O)n2C)n1Cc1ccc(Cl)cc1	-1	3	23	9	0.9	-7
CCN1CCN(CCCNC(=O)C2c3ccccc3C(=O)N(C)C2c2ccc(OC)cc2)CC1 (stereo not given)	-5	-12	5	-9	1.3	9
CCc1nnc(NC(=O)c2ccc(S(=O)(=O)N(CC)CC)cc2)s1	-14	-7	13	-10	x	4
O=C(COc1ccc2ccccc2c1)NCCn1ccc2ccccc21	-10	-22	48*	x	1.4	x
CC1CCCC(C)N1c1nnc(NC(=O)c2cc(-c3ccc(Br)cc3)on2)s1 (stereo not given)	-9	4	31*	x	1.7	x
N#CC1=C(N)C(C#N)(C#N)C(c2cccnc2)C2CCCC=C12 (stereo not given)	9	3	14	5	1.3	2
CCOC(=O)C1CCCN(C(=O)Cn2nc(CC)n3c(cc4sccc43)c2=O)C1 (stereo not given)	5	-4	53*	8	1.6	4
CCC1(CC)Cc2ccccc2C(Nc2c(C)n(C)n(-c3ccccc3)c2=O)=N1	1	-1	4	x	2*	x
CCC(=O)N(C)/C=C1\Sc2ccccc2C1=O	3	9	10	x	1.2	x
Cc1c(C(=O)N2CCN(c3ccccc3F)CC2)sc2nc(-c3ccccc3)cn12	-8	-3	35*	5	0.9	51
Cc1cccc(N2C(=O)CC(Sc3nc(C)c4c(n3)CCCC4)C2=O)c1 (stereo not given)	3	3	28	0	1.1	4
Cc1cc(-c2ccco2)c(C#N)c(SCC(=O)c2ccc(O)c(O)c2)n1	x	x	x	11	x	x
Cc1ccc(Cn2nnnc2CN2CCC(c3nc4ccc(Cl)cc4[nH]3)CC2)cc1	-7	5	74*	x	1.9	x
CC(=O)NC1=NC(=O)/C(=C\c2cn(C)c3ccccc23)S1	x	x	x	0	x	x
COC(=O)c1ccc(CSc2nnnn2Cc2ccccc2)cc1	-12	3	20	17	0.7	16
O=C(CSc1nc2ccccc2c(=O)n1Cc1ccco1)N1CCN(c2ccccc2)CC1	-12	1	36*	4	1.7	30
C=CCNC(=O)c1ccc2c(c1)nnn2C	3	-5	6	2	0.9	-6
O=C(CCCSc1nc2ccccc2[nH]1)N1CCN(c2ccc([N+](=O)[O-])cc2)CC1	-11	-4	32*	x	0.8	x
O=C(/C=C/c1ccco1)Nc1ccc(C(=O)Nc2cccc(-c3nc4ccccc4o3)c2)cc1	x	x	x	-1	x	x
Cc1ccccc1NC(=O)C(=O)NCc1ccccc1	x	x	x	-8	x	x
COc1ccccc1C(=O)Oc1ccc2c(c1)C(C)=CC(C)(C)N2	x	x	x	-2	x	x
COc1ccccc1-c1nc2s/c(=C\c3cccs3)c(=O)n2n1	-1	19	14	4	1.2	-8
CCOc1ccc(C2C(C#N)=C(N)SC(N)=C2C#N)cc1OCC	26	17	8	4	2.6*	20
CCOC(=O)N1CCC(N2Cc3cccc(C(=O)Nc4ccc(CC)cc4)c3C2=O)CC1	-3	0	34*	x	1.7	x
SMILES	Ecoli WT expand	PostGolgi yeast	PostGolgi ctrl	HePTP inhibitor	PLAP activator	tolC growth inh
COC(=O)c1cc(OC)c(OC)cc1NC(=O)c1ccc(C)o1	4	-10	20	x	2.2*	x
CCOC(=O)n1c(=O)n(Cc2ccccc2Cl)c2ccccc21	3	8	47*	x	1.1	x
Brc1cccc(-c2nnc(SCc3nc4ccccc4[nH]3)o2)c1	7	-6	18	-8	1	45
Cc1cc(NS(=O)(=O)c2ccc(C3CCCCC3)cc2)no1	0	8	34*	12	1.2	49
COc1ccc(OC)c(-n2c(N)c(C(=O)NCC3CCCO3)c3nc4ccccc4nc32)c1 (stereo not given)	-4	4	11	10	1.3	-1
COCCCn1c(N)c(-c2nc3ccccc3n2C)c2nc3ccccc3nc21	5	10	73*	x	2*	x
C=CCc1ccc(OCCCOc2ccc(C)cc2OC)c(OC)c1	-4	-7	1	x	1.3	x
Cc1[nH]c2c(Br)cccc2c1[C@H]1[C@@H](CC#N)C1(C)C	5	-4	39*	x	0.9	x
COCCCNS(=O)(=O)c1ccc(OC)cc1	x	x	x	98*	x	x
O=C1/C(=C\C=C\c2ccc([N+](=O)[O-])cc2)SC(=S)N1NS(=O)(=O)c1ccccc1	x	x	x	-6	x	x
O=C1N=C(N2CCOCC2)S/C1=C1\C(=O)N(Cc2ccccc2)c2ccc(Br)cc21	x	x	x	-5	1.3	11
CCN(CC)c1ccc(NS(=O)(=O)c2ccc(Cl)cc2)cc1	x	x	x	4	x	x
Cc1ccc(/C=N/n2c(-c3cccs3)n[nH]c2=S)cc1	-8	-10	33*	x	0.9	x
COc1ccc(Nc2nc(-c3ccc4ccccc4c3)cs2)cc1	x	x	x	-5	x	x
Nc1nc(CN2CCN(c3cccc(Cl)c3)CC2)nc(N2CCCc3ccccc32)n1	-6	4	42*	4	1.5	100*
CCn1c(=O)c2c(O)cc(=O)oc2c2ccccc21	-2	32*	2	x	0.8	x
c1cncc(CNc2cccc(-c3nc4ccccc4s3)c2)c1	x	x	x	10	x	x
Cc1ccc(CNC(=O)C2CCN(S(=O)(=O)c3c(C)noc3/C=C/c3ccco3)CC2)cc1	-9	-9	33*	x	1.4	x
c1ccc(-c2nnc(SCc3nc4ccccc4[nH]3)n2Cc2ccco2)nc1	1	-1	6	7	2.6*	10
O=C(c1ccc(F)cc1)c1ccc(N2CCCC2)cc1	-1	6	42*	-12	1.1	6
CSc1nc2nccc(-c3ccc(Cl)cc3)n2n1	-7	-1	40*	x	0.9	x
Cc1ccc(C2=NC(C)(C)N=C2SCC(=O)Nc2ccc(Cl)cc2)cc1	-10	13	34*	x	1.6	x
CC(C)C(c1nnnn1Cc1ccco1)N1CCN(c2cccc(Cl)c2)CC1 (stereo not given)	-9	2	21	-1	1.3	15
CCOc1ccc(OCC)c(NC(=O)C2CCN(S(=O)(=O)c3cccc4nonc34)CC2)c1	-6	-9	-1	2	0.9	12
CC(=O)N(C)/C=C1\Sc2ccccc2C1=O	-3	5	44*	x	1	x
SMILES	Ecoli WT expand	PostGolgi yeast	PostGolgi ctrl	HePTP inhibitor	PLAP activator	tolC growth inh
Cc1ccc(NC(=O)C2(c3ccccc3)CC2(Cl)Cl)cc1C (stereo not given)	-1	2	20	x	1.1	x
CC1=C(C(=O)OC(C)C)C(c2ccc(OCC(N)=O)cc2)NC(=S)N1 (stereo not given)	x	x	x	8	x	x
Cc1cc2c3nonc3ccc2n1-c1ccccc1	0	5	35*	-2	1.1	5
COc1ccc(S(=O)(=O)CCc2nc3ccccc3o2)cc1	x	x	x	-11	x	x
CC(=O)C(Sc1ccccc1[N+](=O)[O-])C(C)=O	x	x	x	-26	x	x
CC(C)CCn1cnc2c(cnn2-c2ccc(F)cc2)c1=O	-4	0	0	13	1	8
